# Most compounds without a hit are left out; they make up all but 2.5% or so of the library.
# MEKK3 PB1 HTS = MEKK3-MEK5 PB1 interaction, increase or decrease; bead-based flow cytometry, Alexa488-MEK5 binding to MEKK3; actives lie on both sides; 0 = blocked by unlabeled MEK5, 100 = vehicle; Q99759; binding response (% of control), % at 10 µM; 1.4% of 290,000 active;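 active means binding response more than 3 SD above or below the average of its plate-row segment, actives on both sides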;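 further: Alexa488 bead fluorescence after subtracting the streptavidin-only scavenger bead signal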
# Target sequence (Q99759 whole entry, looked up): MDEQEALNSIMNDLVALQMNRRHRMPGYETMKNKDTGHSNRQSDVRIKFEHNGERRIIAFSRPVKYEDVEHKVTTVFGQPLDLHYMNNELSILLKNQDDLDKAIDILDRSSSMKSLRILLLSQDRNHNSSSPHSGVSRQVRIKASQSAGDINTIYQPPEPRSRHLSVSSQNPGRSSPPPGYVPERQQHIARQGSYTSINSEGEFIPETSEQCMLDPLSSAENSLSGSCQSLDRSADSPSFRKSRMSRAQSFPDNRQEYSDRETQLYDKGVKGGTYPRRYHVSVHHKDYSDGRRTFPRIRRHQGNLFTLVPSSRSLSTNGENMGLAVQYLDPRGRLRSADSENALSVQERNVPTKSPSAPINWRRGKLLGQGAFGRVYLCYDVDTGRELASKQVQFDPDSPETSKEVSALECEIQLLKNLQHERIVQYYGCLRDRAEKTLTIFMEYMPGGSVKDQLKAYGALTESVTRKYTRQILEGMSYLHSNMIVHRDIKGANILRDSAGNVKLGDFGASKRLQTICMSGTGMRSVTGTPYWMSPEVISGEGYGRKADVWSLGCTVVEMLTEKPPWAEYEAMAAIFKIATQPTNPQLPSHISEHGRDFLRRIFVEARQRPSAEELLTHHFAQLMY
# T cell HTS = T cell immune modulators affecting CD8 T cell-vesicle binding. response (vesicle binding), % at 7 µM. 2C CD8+ T cell-vesicle binding, flow cytometry; hits give low values. 0.068% of 330,000 active;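 active means response, share of CD8 T cells binding vesicles, and their 90th percentile fluorescence all below set limits, cut at about 80% in these data, passing the limit was not always enough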;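 further: values below 100% mean blocked vesicle binding to the CD8+ T cells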
#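 Benchmarks: naked versus QL9-loaded vesicles / Assay system: purified 2C TCR transgenic mouse naive CD8+ T cells / Technique: high-throughput flow cytometry with anti-B7-1 and anti-CD8 staining / Timing: Cell–vesicle co-incubation 1.5 h at 37 °C, staining 20 min on ice / Read-out: percent CD8+ FL2 mean versus row control / Probe or stimulus: QL9-loaded Drosophila micro-vesicles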
# Rce1 inh = yeast Ras-converting enzyme inhibition; Q03530; yeast membranes, quenched prenylated peptide cleavage fluorescence; calls only; 0.27% of 290,000 active;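 active means fall in fluorescence gain of 50% or more versus controls, with final raw signal at or below 3038400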;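 further: plate controls were neutral control wells for no effect and wells lacking membranes for full effect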
# MEKK2wt PB1 HTS = raises or lowers MEK5 binding to wildtype human MEKK2 PB1 domain | Q9Y2U5 | bead flow cytometry, Alexa488-MEK5 binding to MEKK2 WT; actives lie on both sides | binding response (% of control), % at 10 µM | 1.1% of 290,000 active | AID 1531; in the data active means binding response below about 67% or above about 130%
# MEKK2mut PB1 HTS = signal of MEK5 binding to mutant human MEKK2 PB1 domain. bead flow cytometry, Alexa488-MEK5 binding to MEKK2 mutant. percent response, % at 10 µM. 0.35% of 290,000 active; in the data active means percent response above about 24%, passing the limit was not always enough
# UCH37 inh = human UCH37 deubiquitinating enzyme inhibition | purified proteasome/UCH37, Ub-AMC cleavage fluorescence | 0.33% of 330,000 active | Q9Y5K5 | AID 588478 | inhibition, % (concentration not given with the values);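 active means mean inhibition over replicate wells above about 20%, limit read from the data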;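 further: 0% = compound-free wells with enzyme and 100% = wells lacking proteasome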
#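 Schedule: 30 min plus 25 min, room temperature / Material: human UCH37 within purified proteasomes / Technique: AMC fluorescence intensity at 355/460 nm / Buffer or medium: pH 7.4 Tris-HCl (50 mM) with ovalbumin, ATP-MgCl2, DTT / Controls: wells without proteasome as full block, compound-free enzyme plus substrate as uninhibited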
# MEKK2wt confirm = raises or lowers MEK5 binding to wildtype human MEKK2, retest; shares compounds with MEKK3 PB1 HTS; bead flow cytometry, Alexa488-MEK5 binding to MEKK2 WT; actives lie on both sides; binding response (% of control), % at 10 µM; 2.4% of 5,900 active; in the data active means binding response below about 16% or above about 210%; inactive means in between
# MEKK2mut confirm = signal of MEK5 binding to mutant human MEKK2, retest. shares compounds with MEKK3 PB1 HTS. bead flow cytometry, Alexa488-MEK5 binding to MEKK2 mutant. percent response, % at 10 µM. 2% of 5,900 active. AID 1893; in the data active means percent response mostly above about 71%, no sharp cut-off; inactive means mostly below about 38%;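 further: higher means compound restores mutant binding toward wildtype level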
# MEKK3-MEK5 inh = confirmation of inhibitors of MEK5 binding to human MEKK3 | shares compounds with MEKK3 PB1 HTS | bead flow cytometry, Alexa488-MEK5 binding to MEKK3; hits give low values | binding response (% of control), % at 10 µM | 1.8% of 5,900 active | AID 1894;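 active means binding response below 72% of control, or above a set upper limit, though filed actives all read lower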;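 further: 100% = DMSO only wells and 0% = binding blocked by excess unlabeled MEK5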
# * = called active by the depositor; i = inactive; . = no result shown; [ ] = dose if it differs, or a comment.
SMILES,MEKK3 PB1 HTS,T cell HTS,Rce1 inh,MEKK2wt PB1 HTS,MEKK2mut PB1 HTS,UCH37 inh,MEKK2wt confirm,MEKK2mut confirm,MEKK3-MEK5 inh
S=C(NN=Cc1ccco1)NC1CC2CCC1C2 (stereo not given),.,.,.,.,.,1,.,.,.
C#CCOCCOCCOCCNc1nc(N2CCN(C(=O)[C@H](Cc3ccc(O)cc3)n3cc([C@@H](N)C(C)CC)nn3)CC2)nc(N2CCN(C(=O)[C@H](Cc3cc4ccccc4[nH]3)n3cc([C@@H](N)CC(C)C)nn3)CC2)n1 (stereo not given in full),117,i,i,224*,73*,1,231*,117*,115
Cn1c(CC(=O)Nc2ccccc2)c(Sc2ccccc2)c2ccccc21,139*,150,.,121,2,6,108,-6,104
Cc1cc2cc(CNC(=S)NC3CCCCC3)ccc2[nH]1,115,271,i,108,-1,0,.,.,.
COc1ccc(-c2nc(CC(=O)O)cs2)cc1,107,753,i,103,6,-1,.,.,.
COc1cccc(C(=O)COC(=O)c2n[nH]c(=O)c3ccccc23)c1,60*[inhibitor],262,i,71,-12,.,101,4,104
Cc1[nH]nc2c1C(Cc1ccccc1)C(C#N)=C(N)O2 (stereo not given),2.0*[inhibitor],286,i,3.0*[inhibitor],-26,1,101,-1,103
CC1CCCN(CCOCCOc2ccc(Cl)cc2Br)C1 (stereo not given),87,829,i,120,7,6,.,.,.
Cc1cc(NN=Cc2ccccc2)nc(-c2ccccc2O)n1,.,.,.,.,.,-6,.,.,.
C/C(=N\NC(=O)c1ccc(-c2ccccc2)cc1)C1C(=O)c2ccccc2C1=O,47*[inhibitor],318,i,47*[inhibitor],-16,.,97,0,103
CCCCN(C(=O)Nc1ccc(OCC)cc1)C1CCN(C(C)=O)CC1,93,347,.,-1.0*[inhibitor],-3,4,101,3,98
COC(=O)c1ccc(C(=O)Nc2ccc3c(c2)C(=O)NC3=O)cc1,60*[inhibitor],i,i,69*[inhibitor],-5,-30,79,-11,83
COc1ccc(C(=O)CSc2nc(-c3ccccn3)nc(C)c2Cl)cc1,128*,194,i,114,23,7,107,6,104
CCOC(=O)c1cnc2c(ccc3ccccc32)c1NCCCN(C)C,111,350,i,151*,9,-35,129,16,102
Cc1ccc(N2CCN(N=Cc3cccs3)CC2)cc1,.,.,.,.,.,1,.,.,.
CC(=NNC(=O)CNc1cccc(C(F)(F)F)c1)c1cccs1,.,.,.,.,.,0,.,.,.
Cc1ccc(C=NNc2ccc(Cl)c(C(=O)O)c2)s1,.,.,.,.,.,11,.,.,.
Cc1cc(C)c2nc(NCCCNC(=S)NCCCN(C)C)c(C#N)cc2c1,97,i,i,164*,37,-79,165,42,109
CC(=O)Nc1nonc1NC(C)=O,2.0*[inhibitor],315,i,3.0*[inhibitor],-15,4,100,0,104
CCOC(=O)C1CCN(C(=O)Cc2ccc(OC)c(OC)c2)CC1,81*[inhibitor],531,i,91,-11,-3,103,0,104
COc1ccc(C)cc1NC(=O)CCN1CCCC1,101,874,i,102,1,2,.,.,.
COCCn1c(SCC(=O)Nc2ccc(C)cc2)nc2c(oc3ccccc32)c1=O,113,429,i,101,0,5,.,.,.
Cc1cc(Cl)ccc1OCC(=O)NC(=S)Nc1ccccc1N1CCOCC1,148*,304,i,102,-1,1,97,-2,103
O=C(/C(=C(\[O-])c1ccccc1)[n+]1ccc2ccccc2c1)c1ccc(Cl)cc1,98,202,i,100,1,10,.,.,.
CCc1ccc2c(c1)C(c1ccc(N3CCOCC3)cc1)=NNC(c1ccncc1)=N2,148*,369,i,131,7,4,103,0,104
SMILES,MEKK3 PB1 HTS,T cell HTS,Rce1 inh,MEKK2wt PB1 HTS,MEKK2mut PB1 HTS,UCH37 inh,MEKK2wt confirm,MEKK2mut confirm,MEKK3-MEK5 inh
Cc1ccc(C=Nc2sc3c(c2C#N)CCCCC3)o1,.,.,.,.,.,-1,.,.,.
COc1ccc2nc3cc(Cl)ccc3c(Nc3cc(C(C)C)c(O)cc3C)c2c1,87,581,i,146*,44*,5,189,75*,106
CCOC(=O)C1=C(C)N=c2sc(=Cc3ccc(OCC(=O)O)c(OC)c3)c(=O)n2C1c1ccc(OC)cc1 (stereo not given),.,.,.,.,.,7,.,.,.
CCOc1ccc(-n2c(COc3ccccc3)nnc2SCC(N)=O)cc1,122*,537,i,106,5,4,98,-2,103
COCC(=O)OCC(=O)Nc1ccc(Cl)cc1[N+](=O)[O-],32*[inhibitor],644,i,44*[inhibitor],-19,2,99,-2,101
NC(CSc1ncccc1C(F)(F)F)=NO,.,.,.,.,.,3,.,.,.
Cc1ccc(CNC(=O)CSc2nc3ccsc3c(=O)n2Cc2ccccn2)cc1,103,288,i,100,-6,0,.,.,.
O=C(/C=C/c1ccco1)Nc1ccc(-c2nc3ccccc3[nH]2)cc1,35*[inhibitor],469,i,47*[inhibitor],-5,-12,76,-18,79
Cc1ccc(SCc2nc3ccccc3n2CC(=O)Nc2ccc(Cl)cc2)cc1,106,213,i,136*,26*,1,121,18,111
COc1ccccc1C=NNC(=O)CC(=O)NCCc1ccccc1,.,.,.,.,.,2,.,.,.
Cc1sc2ncnc(Sc3nnnn3-c3ccccc3)c2c1C,78*[inhibitor],416,i,81,-14,-13,91,-14,95
O=C(NCc1ccc(Cl)cc1)C(=O)NCC(c1ccco1)N1CCOCC1 (stereo not given),102,228,i,107,12,2,.,.,.
CCOc1cc(CNC(C)(C)CO)cc(Br)c1OCc1ccc(Cl)cc1Cl,117,120,i,262*,75*,3,202,67,116
Cc1nc(-c2ccccn2)nc(SCC(=O)c2ccc(F)cc2)c1Cl,134*,209,i,113,31,2,103,-1,97

# Compound activity as filed in PubChem.
